Reference: ChEMBL document CHEMBL4665627 (Eur J Med Chem, 2019)
≈ marks a conversion by molar mass, not a printed value.

Experiments:
Format in all cases: functional
Escherichia coli [1] = assay: Antibacterial activity against Escherichia coli ATCC 25922 assessed as inhibition of bacterial growth after 24 hrs by CLSI protocol based two fold serial dilution method
Outline: (§1)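 Two-fold serial broth dilution in 96-well plates following CLSI; MIC (mM) taken as the lowest concentration giving complete growth inhibition; MIC values from three independent experiments.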

Aspergillus fumigatus = assay: Antifungal activity against Aspergillus fumigatus assessed as inhibition of fungal growth after 24 hrs by CLSI protocol based two fold serial dilution method; outline: as §1
Candida parapsilosis = assay: Antifungal activity against Candida parapsilosis ATCC 22019 assessed as inhibition of fungal growth after 24 hrs by CLSI protocol based two fold serial dilution method; conditions: Lodderomyces parapsilosis; outline: as §1
Klebsiella pneumoniae = assay: Antibacterial activity against Klebsiella pneumoniae assessed as inhibition of bacterial growth after 24 hrs by CLSI protocol based two fold serial dilution method; outline: as §1
Pseudomonas aeruginosa [2] = assay: Antibacterial activity against Pseudomonas aeruginosa ATCC 27853 assessed as inhibition of bacterial growth after 24 hrs by CLSI protocol based two fold serial dilution method; outline: as §1
Acinetobacter baumannii = assay: Antibacterial activity against Acinetobacter baumannii assessed as inhibition of bacterial growth after 24 hrs by CLSI protocol based two fold serial dilution method; outline: as §1
Pseudomonas aeruginosa [3] = assay: Antibacterial activity against Pseudomonas aeruginosa assessed as inhibition of bacterial growth after 24 hrs by CLSI protocol based two fold serial dilution method; outline: as §1
Candida albicans [4] = assay: Antifungal activity against Candida albicans assessed as inhibition of fungal growth after 24 hrs by CLSI protocol based two fold serial dilution method; outline: as §1
Candida tropicalis = assay: Antifungal activity against Candida tropicalis assessed as inhibition of fungal growth after 24 hrs by CLSI protocol based two fold serial dilution method; outline: as §1
Staphylococcus aureus [5] = assay: Antibacterial activity against Staphylococcus aureus assessed as inhibition of bacterial growth after 24 hrs by CLSI protocol based two fold serial dilution method; outline: as §1
Escherichia coli [6] = assay: Antibacterial activity against Escherichia coli assessed as inhibition of bacterial growth after 24 hrs by CLSI protocol based two fold serial dilution method; outline: as §1
Enterococcus faecalis = assay: Antibacterial activity against Enterococcus faecalis assessed as inhibition of bacterial growth after 24 hrs by CLSI protocol based two fold serial dilution method; outline: as §1
Candida albicans [7] = assay: Antifungal activity against Candida albicans ATCC 90023 assessed as inhibition of fungal growth after 24 hrs by CLSI protocol based two fold serial dilution method; outline: as §1
Staphylococcus aureus [8] = assay: Antibacterial activity against methicillin-resistant Staphylococcus aureus N315 assessed as inhibition of bacterial growth after 24 hrs by CLSI protocol based two fold serial dilution method
Staphylococcus aureus [9] = assay: Antibacterial activity against Staphylococcus aureus ATCC 29213 assessed as inhibition of bacterial growth after 24 hrs by CLSI protocol based two fold serial dilution method
Staphylococcus aureus [10] = assay: Antibacterial activity against Staphylococcus aureus ATCC 25923 assessed as inhibition of bacterial growth after 24 hrs by CLSI protocol based two fold serial dilution method; outline: as §1

Compound | MIC (Escherichia coli [1]) | MIC (Aspergillus fumigatus) | MIC (Candida parapsilosis) | MIC (Klebsiella pneumoniae) | MIC (Pseudomonas aeruginosa [2]) | MIC (Acinetobacter baumannii) | MIC (Pseudomonas aeruginosa [3]) | MIC (Candida albicans [4]) | MIC (Candida tropicalis) | MIC (Staphylococcus aureus [5]) | MIC (Escherichia coli [6]) | MIC (Enterococcus faecalis) | MIC (Candida albicans [7]) | MIC (Staphylococcus aureus [8]) | MIC (Staphylococcus aureus [9]) | MIC (Staphylococcus aureus [10])
CCn1cc(-c2csc(N)n2)c(=O)c2cc(F)c(N3CCN(Cc4ccc(F)cc4)CC3)cc21 | 33 µM (≈ 15.9 µg/mL) | 266 µM (≈ 128 µg/mL) | 67 µM (≈ 32.3 µg/mL) | 266 µM (≈ 128 µg/mL) | 67 µM (≈ 32.3 µg/mL) | 266 µM (≈ 128 µg/mL) | 1060 µM (≈ 512 µg/mL) | 133 µM (≈ 64 µg/mL) | 133 µM (≈ 64 µg/mL) | 133 µM (≈ 64 µg/mL) | 67 µM (≈ 32.3 µg/mL) | 67 µM (≈ 32.3 µg/mL) | 17 µM (≈ 8.19 µg/mL) | 67 µM (≈ 32.3 µg/mL) | 532 µM (≈ 256 µg/mL) | 133 µM (≈ 64 µg/mL)
CCn1cc(-c2csc(N)n2)c(=O)c2cc(N3CCN(c4cc5c(cc4F)c(=O)c(-c4csc(N)n4)cn5CC)CC3)c(Cl)cc21 | 757 µM (≈ 513 µg/mL) | 189 µM (≈ 128 µg/mL) | 757 µM (≈ 513 µg/mL) | 379 µM (≈ 257 µg/mL) | 757 µM (≈ 513 µg/mL) | 757 µM (≈ 513 µg/mL) | 757 µM (≈ 513 µg/mL) | 757 µM (≈ 513 µg/mL) | 757 µM (≈ 513 µg/mL) | 757 µM (≈ 513 µg/mL) | 189 µM (≈ 128 µg/mL) | 757 µM (≈ 513 µg/mL) | 757 µM (≈ 513 µg/mL) | 757 µM (≈ 513 µg/mL) | 757 µM (≈ 513 µg/mL) | 757 µM (≈ 513 µg/mL)
CCCCCCCCCCN1CCN(c2cc3c(cc2F)c(=O)c(-c2csc(N)n2)cn3CC)CC1 | 499 µM (≈ 256 µg/mL) | 125 µM (≈ 64.2 µg/mL) | 249 µM (≈ 128 µg/mL) | 499 µM (≈ 256 µg/mL) | 249 µM (≈ 128 µg/mL) | 249 µM (≈ 128 µg/mL) | 499 µM (≈ 256 µg/mL) | 997 µM (≈ 512 µg/mL) | 499 µM (≈ 256 µg/mL) | 499 µM (≈ 256 µg/mL) | 499 µM (≈ 256 µg/mL) | 499 µM (≈ 256 µg/mL) | 997 µM (≈ 512 µg/mL) | 997 µM (≈ 512 µg/mL) | 997 µM (≈ 512 µg/mL) | 499 µM (≈ 256 µg/mL)
CCn1cc(-c2csc(N)n2)c(=O)c2cc(F)c(N3CCN(Cc4ccc(Cl)cc4Cl)CC3)cc21 | 482 µM (≈ 257 µg/mL) | 482 µM (≈ 257 µg/mL) | 15 µM (≈ 7.99 µg/mL) | 241 µM (≈ 128 µg/mL) | 121 µM (≈ 64.4 µg/mL) | 482 µM (≈ 257 µg/mL) | 241 µM (≈ 128 µg/mL) | 482 µM (≈ 257 µg/mL) | 482 µM (≈ 257 µg/mL) | 482 µM (≈ 257 µg/mL) | 241 µM (≈ 128 µg/mL) | 121 µM (≈ 64.4 µg/mL) | 482 µM (≈ 257 µg/mL) | 15 µM (≈ 7.99 µg/mL) | 241 µM (≈ 128 µg/mL) | 60 µM (≈ 31.9 µg/mL)
CCn1cc(-c2csc(N)n2)c(=O)c2cc(F)c(N3CCN(CC(=O)N(CCO)CCO)CC3)cc21 | 15 µM (≈ 7.78 µg/mL) | 15 µM (≈ 7.78 µg/mL) | 31 µM (≈ 16.1 µg/mL) | 62 µM (≈ 32.2 µg/mL) | 62 µM (≈ 32.2 µg/mL) | 62 µM (≈ 32.2 µg/mL) | 62 µM (≈ 32.2 µg/mL) | 62 µM (≈ 32.2 µg/mL) | 62 µM (≈ 32.2 µg/mL) | 124 µM (≈ 64.3 µg/mL) | 62 µM (≈ 32.2 µg/mL) | 15 µM (≈ 7.78 µg/mL) | 8 µM (≈ 4.15 µg/mL) | 62 µM (≈ 32.2 µg/mL) | 62 µM (≈ 32.2 µg/mL) | 8 µM (≈ 4.15 µg/mL)
OC(Cn1cncn1)(Cn1cncn1)c1ccc(F)cc1F [FLUCONAZOLE] | – | 836 µM (≈ 256 µg/mL) | 13 µM (≈ 3.98 µg/mL) | – | – | – | – | 13 µM (≈ 3.98 µg/mL) | 26 µM (≈ 7.96 µg/mL) | – | – | – | 7 µM (≈ 2.14 µg/mL) | – | – | –
CCn1cc(-c2csc(N)n2)c(=O)c2cc(F)c(N3CCN(Cc4ccc(Cl)c(Cl)c4)CC3)cc21 | 15 µM (≈ 7.99 µg/mL) | 241 µM (≈ 128 µg/mL) | 8 µM (≈ 4.26 µg/mL) | 241 µM (≈ 128 µg/mL) | 241 µM (≈ 128 µg/mL) | 482 µM (≈ 257 µg/mL) | 482 µM (≈ 257 µg/mL) | 482 µM (≈ 257 µg/mL) | 482 µM (≈ 257 µg/mL) | 482 µM (≈ 257 µg/mL) | 241 µM (≈ 128 µg/mL) | 30 µM (≈ 16 µg/mL) | 482 µM (≈ 257 µg/mL) | 15 µM (≈ 7.99 µg/mL) | 241 µM (≈ 128 µg/mL) | 241 µM (≈ 128 µg/mL)
CCCCCCCCN1CCN(c2cc3c(cc2F)c(=O)c(-c2csc(N)n2)cn3CC)CC1 | 1060 µM (≈ 512 µg/mL) | 16 µM (≈ 7.77 µg/mL) | 264 µM (≈ 128 µg/mL) | 264 µM (≈ 128 µg/mL) | 264 µM (≈ 128 µg/mL) | 528 µM (≈ 256 µg/mL) | 264 µM (≈ 128 µg/mL) | 1060 µM (≈ 512 µg/mL) | 264 µM (≈ 128 µg/mL) | 264 µM (≈ 128 µg/mL) | 264 µM (≈ 128 µg/mL) | 528 µM (≈ 256 µg/mL) | 1060 µM (≈ 512 µg/mL) | 528 µM (≈ 256 µg/mL) | 528 µM (≈ 256 µg/mL) | 264 µM (≈ 128 µg/mL)
CCOC(=O)CN1CCN(c2cc3c(cc2F)c(=O)c(-c2csc(N)n2)cn3CC)CC1 | 558 µM (≈ 256 µg/mL) | 558 µM (≈ 256 µg/mL) | 279 µM (≈ 128 µg/mL) | 139 µM (≈ 63.9 µg/mL) | 70 µM (≈ 32.2 µg/mL) | 35 µM (≈ 16.1 µg/mL) | 139 µM (≈ 63.9 µg/mL) | 70 µM (≈ 32.2 µg/mL) | 139 µM (≈ 63.9 µg/mL) | 70 µM (≈ 32.2 µg/mL) | 279 µM (≈ 128 µg/mL) | 279 µM (≈ 128 µg/mL) | 70 µM (≈ 32.2 µg/mL) | 139 µM (≈ 63.9 µg/mL) | 139 µM (≈ 63.9 µg/mL) | 17 µM (≈ 7.81 µg/mL)
